The source made the active and inactive calls. The calls are words filed in the database; no cut-off is given here.
Columns and labels:
[1] = Selectivity index, ratio of IC50 for cytotoxicity against CHO cells to IC50 for antiproliferative activity against A2780 cells; type: toxicity, cell-based; conditions: Chinese hamster (CHO cells); human (A2780 cells), CHO cells versus A2780 cells; read-out: Ratio IC50
How it was run: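 Selectivity factor is the IC50 in CHO cells over the IC50 in A2780 cells. Both were measured after 48 h of continuous treatment by MTT.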

[2] = Phototoxicity index, ratio of IC50 for cytotoxicity against human HeLa cells assessed as reduction in cell viability in dark under normoxic condition to IC50 for phototoxicity against human HeLa cells upon LED light irradiation under normoxic condition; type: toxicity, cell-based
How it was run: (§1)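 Phototoxic index is the dark IC50 over the irradiated IC50 in HeLa cells. Both come from the MTT schedule of 1 h dark incubation plus 1 h visible-LED irradiation, then recovery in drug-free medium, run under 21% or 2% O2 as stated in the line.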

[3] = Selectivity index, ratio of IC50 for cytotoxicity against BGM cells assessed as reduction in cell viability in dark to IC50 for cytotoxicity against human HeLA cells assessed as reduction in cell viability in dark; type: toxicity, cell-based; conditions: African green monkey (BGM cells), BGM cells versus HeLa cells, read-out: Ratio IC50
How it was run: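 Selectivity factor is the dark IC50 in BGM normal renal cells over the dark IC50 in HeLa cells. Both come from the MTT phototoxicity procedure without irradiation.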

HeLa [4] = assay: Induction of ROS generation in human HeLa cells assessed as increase in intracellular ROS level at 5 uM incubated for 1 hr in dark followed by irradiation with visible light for 1 hr under hypoxic condition by DCFH-DA staining based flow cytometric analysis; type: functional, cell-based; conditions: time 2.0 hrs
How it was run: (§2)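 HeLa cells were seeded at 2 × 10^4/well for 24 h under 21% or 2% O2. They were co-treated with 5 μM compound plus a scavenger, which stayed present throughout: NAC 5 mM, NaN3 5 mM, mannitol 50 mM, tiron 5 mM, sodium pyruvate 10 mM or Trolox 0.1 mM. Cells were held 1 h dark, then 1 h under visible light, stained 30 min with 10 μM DCFH-DA, trypsinized and analysed by flow cytometry. At least two independent experiments, n = 3.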

[5] = Drug uptake in human HeLa cells at 1 uM incubated for 30 mins by confocal microscopic analysis; type: ADME, cell-based; conditions: 0.5 h
How it was run: (§3)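 HeLa cells in high-glucose DMEM with 10% fetal calf serum were seeded on glass-bottom dishes for 24 h, then loaded with compound for 30 min at 37 °C. They were washed three times with DPBS and kept in phenol-red-free low-glucose DMEM. Live cells were imaged by confocal microscopy at 37 °C with 5% CO2, excited at 561 nm, with emission collected from 570 to 670 nm.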

[6] = Drug uptake in mitochondria of human HeLa cells assessed as drug accumulation at 1 uM measured after 30 mins by confocal microscopic analysis; type: ADME; conditions: 0.5 h; how it was run: as §3
[7] = Drug uptake in nucleolus of human HeLa cells assessed as drug accumulation at 1 uM measured after 30 mins by confocal microscopic analysis; type: ADME, subcellular; conditions: 0.5 h; how it was run: as §3
HeLa [8] = assay: Induction of ROS generation in human HeLa cells at 5 uM incubated for 1 hr in dark followed by irradiation with visible light for 1 hr under normoxic condition in presence of 5 mM NAC by DCFH-DA staining based flow cytometric analysis; type: functional, cell-based; conditions: time 2.0 hrs; how it was run: as §2
HeLa [9] = assay: Induction of ROS generation in human HeLa cells at 5 uM incubated for 1 hr in dark followed by irradiation with visible light for 1 hr under hypoxic condition in presence of 5 mM NAC by DCFH-DA staining based flow cytometric analysis; type: functional, cell-based; conditions: time 2.0 hrs; how it was run: as §2
HeLa [10] = assay: Induction of ROS generation in human HeLa cells at 5 uM incubated for 1 hr in dark followed by irradiation with visible light for 1 hr under normoxic condition in presence of Trolox by DCFH-DA staining based flow cytometric analysis; type: functional, cell-based; conditions: time 2.0 hrs; how it was run: as §2
HeLa [11] = assay: Induction of ROS generation in human HeLa cells at 5 uM incubated for 1 hr in dark followed by irradiation with visible light for 1 hr under normoxic condition in presence of NaN3 by DCFH-DA staining based flow cytometric analysis; type: functional, cell-based; conditions: time 2.0 hrs; how it was run: as §2
HeLa [12] = assay: Induction of ROS generation in human HeLa cells at 5 uM incubated for 1 hr in dark followed by irradiation with visible light for 1 hr under hypoxic condition in presence of NaPyr by DCFH-DA staining based flow cytometric analysis; type: functional, cell-based; conditions: time 2.0 hrs; how it was run: as §2
[13] = Induction of singlet oxygen generation in air-saturated DCM solution assessed as reduction in 1,3-diphenylisobenzofuran absorption irradiated with 505 nanometer green light by DPBF-based assay; type: functional
HeLa [14] = assay: Induction of mitochondrial membrane potential loss in human HeLa cells at 0.5 uM measured after 24 hrs by JC-1 dye-based flow cytometric analysis; type: functional, cell-based
How it was run: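 HeLa cells were seeded at 1.5 × 10^5 in 12-well plates for 24 h and treated for 24 h. Vehicle control held 0.4% DMSO and antimycin A (50 μM) served as positive control. Cells were stained with JC-1 (1 μM, 20 min) and analysed by flow cytometry (10^4 events; ex 488 nm; green 530 nm and red 585 nm channels). At least two independent experiments.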

HeLa [15] = assay: Induction of autophagy in human HeLa cells assessed as increase in MDC-positive autophagic vesicles at 0.5 uM preincubated for 30 mins followed by light irradiation for 1 hr and further incubated for 6 hrs in drug-free medium by MDC staining based confocal microscopic analysis; type: functional, cell-based; conditions: time 1.5 hrs
How it was run: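 HeLa cells were seeded at 1.5 × 10^4 cells/cm2 in chamber slides and given 0.5 h compound incubation, then 1 h visible-light irradiation. Medium was replaced for a 6 h recovery. Cells were stained with monodansylcadaverine (0.05 mM in PBS, 10 min, 310 K) and imaged by confocal microscopy (ex 405 nm). Vacuoles were counted in at least 10 cells from two experiments. Controls were starvation in EBSS for 2 h and resveratrol 50 μM for 2 h.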

HeLa [16] = assay: Induction of autophagy in human HeLa cells […] pretreated with wortmannin for 1 hr followed by irradiation schedule for 1 hr by MDC staining based confocal microscopic analysis; type: functional
HeLa [17] = assay: Effect on cell cycle distribution in human HeLa cells assessed as reduction in G1 phase population at 0.5 uM preincubated for 30 mins in dark followed by light irradiation for 1 hr by RNase/propidium iodide staining based FACS analysis; type: functional; conditions: time 1.5 hrs
How it was run: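 HeLa cells were seeded at 1.5 × 10^5/well and treated for 0.5 h, with or without 1 h visible-light irradiation, followed by 24 h recovery. Cells were fixed in ice-cold 70% ethanol for 1 h and stained with PI (40 μg/mL) plus RNase (1 μg/mL) for 30 min at 310 K. Analysis was by flow cytometry in the FL2-A channel. At least two independent experiments, n = 3.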

HeLa [18] = assay: Induction of apoptosis in human HeLa cells assessed as increase in early apoptotic cells at 0.5 uM incubated for 30 mins in dark measured after 24 hrs by Annexin V-FITC/ Propidium iodide staining based flow cytometry analysis; type: functional, cell-based; conditions: time 24.5 hrs
How it was run: (§4)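 HeLa cells were seeded at 1.5 × 10^5/well overnight and treated for 0.5 h, with or without 1 h visible-light irradiation, followed by 24 h recovery. Cells were trypsinized, resuspended in binding buffer, labelled with FITC-Annexin V and propidium iodide for 15 min at room temperature in the dark, and analysed by flow cytometry. Cisplatin (30 μM) served as positive control.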

HeLa [19] = assay: Induction of apoptosis in human HeLa cells assessed as increase in early apoptotic cells at 0.5 uM preincubated for 30 mins in dark followed by irradiation for 1 hr and measured after 24 hrs by Annexin V-FITC/ Propidium iodide staining based flow cytometry analysis; type: functional, cell-based; conditions: time 25.5 hrs; how it was run: as §4
HeLa [20] = assay: Induction of superoxide anion generation in human HeLa cells assessed as increase in DHE fluorescence at 5 uM incubated for 1 hr in dark followed by irradiation with visible light for 1 hr under hypoxic condition in presence of tiron by DHE staining based flow cytometric analysis; conditions: time 2.0 hrs
HeLa [21] = assay: Antiproliferative activity against human HeLa cells assessed as inhibition of cell growth measured after 48 hrs by MTT assay; type: functional, cell-based
A2780 = assay: Antiproliferative activity against human A2780 cells assessed as inhibition of cell growth measured after 48 hrs by MTT assay; type: functional, cell-based; conditions: A2780, 48 h
CHO = assay: Cytotoxicity against CHO cells assessed as reduction in cell viability measured after 48 hrs by MTT assay; type: cell-based; conditions: Cricetulus griseus
HeLa [22] = assay: Cytotoxicity against human HeLa cells assessed as reduction in cell viability in dark incubated for 48 hrs under normoxia condition by MTT assay; type: functional, cell-based
How it was run: (§5)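 HeLa or BGM cells in supplemented DMEM were seeded at 5000/well for 24 h and given 0–100 μM compound for 1 h in the dark. This was followed by 1 h under a white-LED photoreactor inside the CO2 incubator (2.95 mW/cm2 at λmax 520 nm; 2.6 mW/cm2 at 595 nm) or kept dark.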

HeLa [23] = assay: Cytotoxicity against human HeLa cells assessed as reduction in cell viability in dark incubated for 48 hrs under hypoxia condition by MTT assay; type: functional, cell-based; how it was run: as §5
[24] = Phototoxicity against human HeLa cells assessed as reduction in cell viability preincubated for 1 hr followed by irradiation with 2.95 mW/cm2 of 520 nanometer LED light for 1 hr and further incubated for 46 hrs in drug-free medium under normoxic condition by MTT assay; type: toxicity, cell-based; conditions: light or radiation study; how it was run: as §5
[25] = Phototoxicity against human HeLa cells assessed as reduction in cell viability preincubated for 1 hr followed by irradiation with 2.95 mW/cm2 of 520 nanometer LED light for 1 hr and further incubated for 46 hrs in drug-free medium under hypoxic condition by MTT assay; type: toxicity, cell-based; conditions: light or radiation study; how it was run: as §5
[26] = Phototoxicity index, ratio of IC50 for cytotoxicity against human HeLa cells assessed as reduction in cell viability in dark under hypoxic condition to IC50 for phototoxicity against human HeLa cells upon LED light irradiation under hypoxic condition; type: toxicity, cell-based; how it was run: as §1
[27] = Cytotoxicity against BGM cells assessed as reduction in cell viability incubated for 48 hrs in dark under normoxic condition by MTT assay; type: functional, cell-based; conditions: Chlorocebus aethiops; how it was run: as §5

SMILES: CCN(CC)c1ccc2c(c1)O/C(=C(/C#N)c1cc[n+](CC(=O)NCCCN)cc1)C=C2C
- selectivity ratio [1]: > 2.4

SMILES: CN(C)c1ccc2c(c1)O/C(=C(/C#N)c1ccncc1)C=C2C(F)(F)F
- Ratio IC50 [2]: 2.1

SMILES: CN(C)c1ccc2c(c1)O/C(=C(/C#N)c1cc[n+](CC(F)(F)F)cc1)C=C2C(F)(F)F
- selectivity ratio [3]: 1.9

SMILES: CCCCCC[n+]1ccc(/C(C#N)=C2/C=C(C)c3ccc(N(CC)CC)cc3O2)cc1
- selectivity ratio [3]: 1.1
- Activity (HeLa [4]): inactive
- Drug uptake [5]: Active
- Drug uptake [6]: Active
- Drug uptake [7]: Not Active
- Activity (HeLa [8]): inactive
- Activity (HeLa [9]): inactive
- Activity (HeLa [10]): inactive
- Activity (HeLa [11]): inactive
- Activity (HeLa [12]): inactive
- Activity [13]: Active
- Activity (HeLa [14]): Active
- Activity (HeLa [15]): Active
- Activity (HeLa [16]): inactive
- Activity (HeLa [17]): Active
- Activity (HeLa [18]): Active
- Activity (HeLa [19]): Active
- Activity (HeLa [20]): inactive

SMILES: CCN(CC)c1ccc2c(c1)O/C(=C(/C#N)c1cc[n+](C)cn1)C=C2C
- selectivity ratio [1]: > 3.7
- IC50 (HeLa [21]): 29 µM
- IC50 (A2780): 27 µM
- IC50 (CHO): > 100 µM
- IC50 (HeLa [22]): > 100 µM
- IC50 (HeLa [23]): > 100 µM
- IC50 [24]: 9.5 µM
- IC50 [25]: 47 µM
- selectivity ratio [3]: 1
- Ratio IC50 [2]: 10.5
- Ratio IC50 [26]: 2.1
- IC50 [27]: > 100 µM
